# From the EternaBench riboswitch data
# Tested on: MS2 coat protein
# Test: apparent Kd, MS2 coat protein; higher = weaker binding; RNA-MaP array; theophylline 2 mM where present
# Procedure, shortened: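 Stalled E. coli RNA polymerase produced the designs on Illumina sequencing-chip clusters. SNAP-549-labelled MS2 coat protein was added from 0.7 or 1.5 nM, doubling to 3 µM, without and then with constant ligand, in 100 mM Tris-HCl pH 7.5, 80 mM KCl, 4 mM MgCl2, BSA, DTT, yeast tRNA and Tween-20. The apparent Kd is the median of filtered per-cluster fits of green signal normalised to red-channel RNA signal and control-cluster median Fmax.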
# [1] = designed as: ON switch for theophylline, no ligand
# [2] = ligand present: theophylline, designed as: ON switch for theophylline
# [3] = designed as: OFF switch for theophylline, no ligand
# [4] = ligand present: theophylline, designed as: OFF switch for theophylline
Sequence,apparent Kd [1] [nM],apparent Kd [2] [nM],apparent Kd [3] [nM],apparent Kd [4] [nM]
UGUAACAUGAGGAUCACCCAUGUGAGUGAUACCAGAUUAGUAUUAGUCCCUUGGCAGCACGUUGGGCGAGUGUAUAGUCUAUGCG,147,113,–,–
ACGUCAACCCUUAUGUUGAUGCAAGACGAUACCAGCCUGGAUACAGGCCCUUGGCAGCGUCAACAUGAGGAUCACCCAUGUAAUA,82.8,118,–,–
UUUGCACAUGAGGAUCACCCAUGUACAGAUACCAGCCUCAUCUACGGCCCUUGGCAGCUGAGACAAUGGUGACAUGAUGGGCUUU,–,–,12.1,32.6
UAUAUGGUGAUGGAUACCAGCAGAGAAAACGUUUAUCCUAACAUGAGGAUCACCCAUGUAUGCCCUUGGCAGCUGUUGUUAUAUA,–,–,37.9,29.7
AGACAUGAGGAUCACCCAUGUAGUACGGAUACCAGAUCCAGAUGUAUCCCUUGGCAGCUGUGGUACAGCGUUGCAACGCUCCUAG,–,–,16,15.3
AGCCUAUUACAUGAGGAUCACCCAUGUGAUACCAGUCAGGAAACUGACCCUUGGCAGCGCAUGAGGAUCACCCAUGCGCGAGGCA,–,–,11,11.9
UUUUAAAGCAUGGCGUAUCGGAAAACCGAUACCAGUACAGAAAUGUACCCUUGGCAGCGGAAUUUUACAUGAGGAUCACCCAUGU,–,–,13.1,43.4
AAGCAGGGUGUAAAAUAAAUAAUCACUGAUACCAGACUAUGAGAUGUCCCUUGGCAGCAGAAACAUGAGGAUCACCCAUGUAAUA,–,–,22.7,32.3
AAAGAUACCAGAGAUACCAGCCAAAAUUAAAAUAAAACCUCACAUGAGGAUCACCCAUGUGGCCCUUGGCAGCUCCCUUGGCAGC,–,–,12.5,53.7
UACAUGAGGAUCACCCAUGUAUACAUGGAUACCAGCGACAAUGGGCGCCCUUGGCAGCUAGUGGAUGGAGGGUGGCCACAGUACU,–,–,70.2,71.8
AUACACCUCGUCCAGGCAAUCUUUAGUGAUACCAGCUAACUCCGUGGCCCUUGGCAGCACAUGAGGAUCACCCAUGUGCGACAUC,–,–,11.1,11.8
AGACAUGAGGAUCACCCAUGUAGCAUGGAUACCAGAUGUAGAUUAGUCCCUUGGCAGCUGUGGUGAAGUGAUGCAUUGCUCCUAG,–,–,63.2,61.6
UUACGAGGCUAUCCACUUUGAUUUUGUGAUACCAGAAUAAUUUUAUUCCCUUGGCAGCAUGACAUGAGGAUCACCCAUGUGUCUU,38,61.7,–,–
UUUGAUAGGACAGAUACCAGCGUGUUGUAGAACAUGAGGAUCACCCAUGUAGUGAUCAAGCGCCCUUGGCAGCUGGUUUGUUAGG,170,82.6,–,–
UACAUGAGGAUCACCCAUGUGGCGGAUGAUACCAGUAUGGUGACAUACCCUUGGCAGCAUGCUAUGAGGAUCACCCAUGUGUGCA,–,–,85.3,166
UACAUGAGGAUCACCCAUGUAUGAAUAGAUACCAGCGAAAAUAAGCGCCCUUGGCAGCUAGUGAAUAAAGGGUGGGUAAAAUAAU,–,–,9.18,19.9
AGUACUCGAACGGAUACCAGCCGGACAUGAGGAUCACCCAUGUCCUACCAUGUUUCGGUUGGCCCUUGGCAGCCGUUCGUGUACA,425,30.4,–,–
AGUGUUAUAACUGAUACCAGACCUUUGCUUAUACAUGAGGAUCACCCAUGUAAAAUGGCGGUCCCUUGGCAGCAGAGAAUACGCA,68,13.2,–,–
AGCCCUGUACUAGAUACCAGCUACAUGAGGAUCACCCAUGUGCGUCAAGACUGACUGUGUGGCCCUUGGCAGCUGCUCGCAUGUA,–,–,146,208
AGACAUGAGGAUCACCCAUGUAGUACGGAUACCAGAUCCAGAUGCGUCCCUUGGCAGCUGUAGUACAGCGUUACAUCGCUCGUAG,–,–,20.8,32.1
UGGUUUGUGAUGGAUACCAGCAGAGAAAACGUUUAUCCUAACAUGAGGAUCACCCAUGUAUGCCCUUGGCAGCUGUUGUGGGCUG,–,–,36,38.9
UGUAACAUGAGGAUCACCCAUGUGCACGAUACCAGCUUAUUGAUAGGCCCUUGGCAGCGUAUGCGGAAGCUGUAUAAUAUAUAUC,11.3,12.7,–,–
GCACCAGGUACGGAUACCAGCUAUAGGUACAUGUCAGGACAUGAGGAUCACCCAUGUGGUAGCCCUUGGCAGCUGUACCUGGUGC,–,–,17.4,27.2
